# ChEMBL document CHEMBL1157634, “Differential binding of phenothiazine urea derivatives to wild-type human cholinesterases and butyrylcholinesterase mutants” (Bioorg Med Chem, 2010)
# The source made the active and inactive calls. The rule behind the calls is not given here.
# Molecular target: T1, Cholinesterase (Homo sapiens, UniProt P06276)
# Conditions: 500 nM
# T1 sequence (P06276 whole entry): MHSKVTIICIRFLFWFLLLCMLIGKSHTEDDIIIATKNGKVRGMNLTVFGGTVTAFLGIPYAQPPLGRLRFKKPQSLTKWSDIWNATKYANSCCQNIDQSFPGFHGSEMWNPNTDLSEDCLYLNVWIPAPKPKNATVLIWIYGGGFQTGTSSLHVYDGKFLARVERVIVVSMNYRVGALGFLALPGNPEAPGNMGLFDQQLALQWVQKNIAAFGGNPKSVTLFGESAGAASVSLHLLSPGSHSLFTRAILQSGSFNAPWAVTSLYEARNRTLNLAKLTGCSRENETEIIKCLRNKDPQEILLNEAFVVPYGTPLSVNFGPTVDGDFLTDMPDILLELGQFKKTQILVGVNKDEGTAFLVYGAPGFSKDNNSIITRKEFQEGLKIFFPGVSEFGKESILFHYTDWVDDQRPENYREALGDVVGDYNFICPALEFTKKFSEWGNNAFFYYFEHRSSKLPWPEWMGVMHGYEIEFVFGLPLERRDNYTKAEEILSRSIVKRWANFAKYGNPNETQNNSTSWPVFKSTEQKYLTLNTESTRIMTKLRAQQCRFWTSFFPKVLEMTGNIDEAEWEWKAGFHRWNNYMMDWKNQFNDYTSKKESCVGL
row,SMILES,inhibition
1,CC(C)N(CCNC(=O)N1c2ccccc2Sc2ccccc21)C(C)C,Active

# Molecular target: T2, Acetylcholinesterase (Homo sapiens, UniProt P22303)
# T2 sequence (P22303 whole entry): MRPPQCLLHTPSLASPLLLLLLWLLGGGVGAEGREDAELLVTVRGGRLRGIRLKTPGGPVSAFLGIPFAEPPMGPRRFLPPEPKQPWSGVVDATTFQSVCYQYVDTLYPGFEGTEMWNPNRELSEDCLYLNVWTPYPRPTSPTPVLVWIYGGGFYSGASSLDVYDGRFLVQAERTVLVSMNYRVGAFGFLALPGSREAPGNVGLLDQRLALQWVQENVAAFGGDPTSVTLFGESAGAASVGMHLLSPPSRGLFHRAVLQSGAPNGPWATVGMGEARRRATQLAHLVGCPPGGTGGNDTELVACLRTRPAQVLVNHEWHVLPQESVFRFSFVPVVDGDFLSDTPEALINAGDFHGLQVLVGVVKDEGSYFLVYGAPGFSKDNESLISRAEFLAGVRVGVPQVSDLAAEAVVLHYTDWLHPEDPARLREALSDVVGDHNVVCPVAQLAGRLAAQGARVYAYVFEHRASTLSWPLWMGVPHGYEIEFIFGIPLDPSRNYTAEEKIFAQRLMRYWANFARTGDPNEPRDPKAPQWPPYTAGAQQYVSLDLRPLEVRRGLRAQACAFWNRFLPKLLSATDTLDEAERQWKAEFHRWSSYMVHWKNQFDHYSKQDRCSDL
# Test: Inhibition of human recombinant AChE by modified Ellman's spectrophotometric method
# Conditions: not given
row,SMILES,Ki
1,CC(C)(C)CNC(=O)N1c2ccccc2Sc2ccccc21,Not Active
2,O=C(NC1CCCCC1)N1c2ccccc2Sc2ccccc21,Not Active
3,COCCNC(=O)N1c2ccccc2Sc2ccccc21,Not Active
4,CC(C)(C)NC(=O)N1c2ccccc2Sc2ccccc21,Not Active
5,O=C(NCc1ccccc1)N1c2ccccc2Sc2ccccc21,Not Active
6,CC(C)N(C(=O)N1c2ccccc2Sc2ccccc21)C(C)C,Not Active
7,O=C(NCc1cccc2ccccc12)N1c2ccccc2Sc2ccccc21,Not Active
8,O=C(NC1CCC1)N1c2ccccc2Sc2ccccc21,Not Active
9,CCCN(CCC)C(=O)N1c2ccccc2Sc2ccccc21,Not Active
10,CCCNC(=O)N1c2ccccc2Sc2ccccc21,Not Active
11,O=C(NC12CC3CC(CC(C3)C1)C2)N1c2ccccc2Sc2ccccc21,Not Active
12,O=C(N1CCCCC1)N1c2ccccc2Sc2ccccc21,Not Active
13,COc1ccc(NC(=O)N2c3ccccc3Sc3ccccc32)cc1,Not Active
14,O=C(NCCCN1CCOCC1)N1c2ccccc2Sc2ccccc21,Not Active
15,O=C(Nc1ccccc1)N1c2ccccc2Sc2ccccc21,Not Active
16,O=C(N1CCOCC1)N1c2ccccc2Sc2ccccc21,Not Active
17,CN(CCCNC(=O)N1c2ccccc2Sc2ccccc21)c1ccccc1,Not Active
18,O=C(NC1CC1)N1c2ccccc2Sc2ccccc21,Not Active
19,O=C(Nc1ccc(Cl)cc1)N1c2ccccc2Sc2ccccc21,Not Active
20,O=C(NCCN1CCOCC1)N1c2ccccc2Sc2ccccc21,Not Active
21,O=C(N1CCCC1)N1c2ccccc2Sc2ccccc21,Not Active
22,Cc1ccc(NC(=O)N2c3ccccc3Sc3ccccc32)cc1,Not Active
23,O=C(NC1CCCC1)N1c2ccccc2Sc2ccccc21,Not Active
24,O=C(NCCc1ccccc1)N1c2ccccc2Sc2ccccc21,Not Active
25,CN1CCN(C(=O)N2c3ccccc3Sc3ccccc32)CC1,Not Active
26,CCN(CC)C(=O)N1c2ccccc2Sc2ccccc21,Not Active
27,Cc1ccccc1NC(=O)N1c2ccccc2Sc2ccccc21,Not Active
28,CCCCNC(=O)N1c2ccccc2Sc2ccccc21,Not Active

# Same assay, conditions: read-out: Ki
row,SMILES,Ki
1,CC(C)N(CCNC(=O)N1c2ccccc2Sc2ccccc21)C(C)C,0.81 µM
2,O=C(NCCN1CCCC1)N1c2ccccc2Sc2ccccc21,29.4 µM
3,O=C(NCCN1CCCCC1)N1c2ccccc2Sc2ccccc21,0.62 µM
4,CNC(=O)N1c2ccccc2Sc2ccccc21,9.36 µM
5,CCNC(=O)N1c2ccccc2Sc2ccccc21,1450 µM
6,CC(C)NC(=O)N1c2ccccc2Sc2ccccc21,691 µM
7,CN(C)C(=O)N1c2ccccc2Sc2ccccc21,400 µM
8,CCN(CC)CCNC(=O)N1c2ccccc2Sc2ccccc21,16.3 µM
9,NC(=O)N1c2ccccc2Sc2ccccc21,89.3 µM

# Organism: Homo sapiens
# Test: Inhibition of human BuChE D70G mutant at 50 nM by modified Ellman's spectrophotometric method
# Conditions: not given
# Summary of the method: (§1)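 Recombinant human BuChE mutants (D70G, F329A, Y332A), with wild-type BuChE for comparison, tested by modified Ellman assay. Buffered DTNB (usually pH 8.0), 23 °C, single butyrylthiocholine concentration of 1.6 × 10^-4 M final. Inhibitor added in 50% aqueous acetonitrile (final 1.67% v/v). Rate read at 412 nm every 5 s for 1 min.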
row,SMILES,inhibition
1,CC(C)N(CCNC(=O)N1c2ccccc2Sc2ccccc21)C(C)C,inactive

# Molecular target: T1, Cholinesterase
# Conditions: 1.8 uM
row,SMILES,inhibition
1,CC(C)N(CCNC(=O)N1c2ccccc2Sc2ccccc21)C(C)C,inactive

# Molecular target: T1, Cholinesterase
# Conditions: 1.8 uM
# Remark: another data set of the same source
row,SMILES,inhibition
1,CC(C)N(CCNC(=O)N1c2ccccc2Sc2ccccc21)C(C)C,Active

# Molecular target: T1, Cholinesterase
# Test: Inhibition of human plasma BuChE by modified Ellman's spectrophotometric method
# Assay type: cell-free
# Conditions: not given
# Summary of the method: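 Purified human plasma BuChE (~0.05 units in 0.1% gelatin) in DTNB buffer at pH 8.0, 23 °C, read at 412 nm. Inhibitors first screened in 1:10 serial dilutions in 50% acetonitrile. Lineweaver–Burk plots used butyrylthiocholine 3 × 10^-5–1.6 × 10^-4 M without inhibitor and at two inhibitor concentrations. Ki taken as the x-intercept of the slope replot. Runs generally at least in triplicate and averaged.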
row,SMILES,Ki
1,CC(C)N(CCNC(=O)N1c2ccccc2Sc2ccccc21)C(C)C,0.009 µM
2,CC(C)(C)CNC(=O)N1c2ccccc2Sc2ccccc21,2.66 µM
3,O=C(NC1CCCCC1)N1c2ccccc2Sc2ccccc21,2.81 µM
4,O=C(NCCN1CCCC1)N1c2ccccc2Sc2ccccc21,0.21 µM
5,COCCNC(=O)N1c2ccccc2Sc2ccccc21,29.1 µM
6,CC(C)(C)NC(=O)N1c2ccccc2Sc2ccccc21,10.6 µM
7,O=C(NCc1ccccc1)N1c2ccccc2Sc2ccccc21,4.45 µM
8,CC(C)N(C(=O)N1c2ccccc2Sc2ccccc21)C(C)C,0.18 µM
9,O=C(NCCN1CCCCC1)N1c2ccccc2Sc2ccccc21,0.02 µM
10,O=C(NCc1cccc2ccccc12)N1c2ccccc2Sc2ccccc21,0.15 µM
11,CNC(=O)N1c2ccccc2Sc2ccccc21,18.3 µM
12,O=C(NC1CCC1)N1c2ccccc2Sc2ccccc21,10 µM
13,CCCN(CCC)C(=O)N1c2ccccc2Sc2ccccc21,0.43 µM
14,CCNC(=O)N1c2ccccc2Sc2ccccc21,35 µM
15,CCCNC(=O)N1c2ccccc2Sc2ccccc21,20.5 µM
16,CC(C)NC(=O)N1c2ccccc2Sc2ccccc21,3.41 µM
17,O=C(NC12CC3CC(CC(C3)C1)C2)N1c2ccccc2Sc2ccccc21,0.35 µM
18,O=C(N1CCCCC1)N1c2ccccc2Sc2ccccc21,1.56 µM
19,COc1ccc(NC(=O)N2c3ccccc3Sc3ccccc32)cc1,9.63 µM

row,SMILES,Ki
1,O=C(NCCCN1CCOCC1)N1c2ccccc2Sc2ccccc21,7.86 µM
2,O=C(Nc1ccccc1)N1c2ccccc2Sc2ccccc21,0.31 µM
3,O=C(N1CCOCC1)N1c2ccccc2Sc2ccccc21,7.1 µM
4,CN(CCCNC(=O)N1c2ccccc2Sc2ccccc21)c1ccccc1,0.25 µM
5,O=C(NC1CC1)N1c2ccccc2Sc2ccccc21,42.5 µM
6,O=C(Nc1ccc(Cl)cc1)N1c2ccccc2Sc2ccccc21,4.69 µM
7,O=C(NCCN1CCOCC1)N1c2ccccc2Sc2ccccc21,6.91 µM
8,CN(C)C(=O)N1c2ccccc2Sc2ccccc21,9.2 µM
9,O=C(N1CCCC1)N1c2ccccc2Sc2ccccc21,0.56 µM
10,Cc1ccc(NC(=O)N2c3ccccc3Sc3ccccc32)cc1,12.1 µM
11,O=C(NC1CCCC1)N1c2ccccc2Sc2ccccc21,2.99 µM
12,O=C(NCCc1ccccc1)N1c2ccccc2Sc2ccccc21,0.19 µM
13,CN1CCN(C(=O)N2c3ccccc3Sc3ccccc32)CC1,17.1 µM
14,CCN(CC)C(=O)N1c2ccccc2Sc2ccccc21,1.05 µM
15,Cc1ccccc1NC(=O)N1c2ccccc2Sc2ccccc21,0.71 µM
16,CCN(CC)CCNC(=O)N1c2ccccc2Sc2ccccc21,0.51 µM
17,NC(=O)N1c2ccccc2Sc2ccccc21,90.8 µM
18,CCCCNC(=O)N1c2ccccc2Sc2ccccc21,24.7 µM

# Organism: Homo sapiens
# Test: Inhibition of human BuChE Y332A mutant assessed as residual activity at 500 nM by modified Ellman's spectrophotometric method relative to control
# Conditions: not given
# Summary of the method: as §1
row,SMILES,Activity
1,CC(C)N(CCNC(=O)N1c2ccccc2Sc2ccccc21)C(C)C,50%

# Molecular target: T1, Cholinesterase
# Conditions: 50 nM
row,SMILES,inhibition
1,CC(C)N(CCNC(=O)N1c2ccccc2Sc2ccccc21)C(C)C,50%

# Organism: Homo sapiens
# Test: Inhibition of human BuChE F329A mutant at 500 nM by modified Ellman's spectrophotometric method
# Conditions: not given
# Summary of the method: as §1
row,SMILES,inhibition
1,CC(C)N(CCNC(=O)N1c2ccccc2Sc2ccccc21)C(C)C,Active

# Molecular target: T2, Acetylcholinesterase
# Test: Inhibition of human AChE at 1.8 uM by Michaelis-Menten analysis in presence of 20 mM acetylthiocholine as substrate
# Conditions: not given
# Summary of the method: (§2)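 Purified recombinant human AChE (~0.03 units in 0.1% aqueous gelatin) in buffered DTNB (usually pH 8.0) at 23 °C. Fixed enzyme and inhibitor concentrations across acetylthiocholine 0.039–40 mM. Inhibitor added in 50% aqueous acetonitrile (final 1.67% v/v). Hydrolysis rate (ΔA/min) read at 412 nm every 5 s for 1 min. Michaelis–Menten plots of rate versus substrate concentration.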
row,SMILES,inhibition
1,CC(C)N(CCNC(=O)N1c2ccccc2Sc2ccccc21)C(C)C,inactive

# Molecular target: T2, Acetylcholinesterase
# Test: Inhibition of human AChE at 1.8 uM by Michaelis-Menten analysis in presence of 10 mM acetylthiocholine as substrate
# Conditions: not given
# Summary of the method: as §2
row,SMILES,inhibition
1,CC(C)N(CCNC(=O)N1c2ccccc2Sc2ccccc21)C(C)C,Active
